Bioassay records as filed in PubChem.
Rows were chosen to be rich in hits. Some 2.3% of all compounds tested hit in one or more screens of this group.
DNMT1 block: human DNMT1 methyltransferase inhibitors, primary screen, biochemical, molecular beacon, fluorescence, HinP1I cleavage, uHTS; DNA (cytosine-5)-methyltransferase 1 (Homo sapiens), P26358; inhibition (reported as % activation of signal), % at 10 µM; 0.83% of 360,000 active; in the data active = inhibition above about 50%
MT1-MMP act inh: blockers of MT1-MMP proenzyme processing, primary screen, HT1080 RFP-PRO-GFP cells, GFP/RFP fluorescence | 0.061% of 360,000 active | GFP/RFP ratio fluorescence, overnight; percent of plate control window, DMSO zero | Matrix metalloproteinase-14 (Homo sapiens), P50281 | GFP/RFP ratio change, % at 20 µM;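 active = GFP/RFP ratio change of at least 30% with cell ATP level not reduced by more than half and red fluorescence within 50% of control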
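Assay system: HT1080 cells carrying an RFP-PRO-GFP reporter | Dosing: Single dose of 20 µM compound, 1% DMSO final | Incubation: Cells overnight before dosing, compound overnight, 37 °C, 5% CO2 | Evaluation: GFP/RFP fluorescence ratio | Control set: DMSO and RFP-L50D-GFP cell wells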
Rpn11 inh: Rpn11 (PSMD14) deubiquitinase inhibitors, primary screen, biochemical, fluorescence polarization, uHTS. 26S proteasome non-ATPase regulatory subunit 14 (Homo sapiens), O00487. human 26S proteasome, Ub4-pepOG fluorescence polarization; 20S core pre-blocked with epoxomicin. inhibition, % at 20 µM. 0.59% of 360,000 active. AID 588493, 2011;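 active = inhibition at 20 µM, scaled to each plate's controls, above about 33%, limit read from the data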
Target sequence (O00487 whole entry, looked up): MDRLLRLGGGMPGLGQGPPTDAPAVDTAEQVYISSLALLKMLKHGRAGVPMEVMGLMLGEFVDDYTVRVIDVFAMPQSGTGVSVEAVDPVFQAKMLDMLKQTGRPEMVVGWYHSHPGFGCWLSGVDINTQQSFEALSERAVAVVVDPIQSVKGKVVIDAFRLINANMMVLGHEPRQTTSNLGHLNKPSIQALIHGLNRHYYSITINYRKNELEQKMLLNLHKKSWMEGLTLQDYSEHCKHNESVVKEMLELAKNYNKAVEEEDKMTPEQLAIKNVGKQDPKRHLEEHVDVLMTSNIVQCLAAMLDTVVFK
SKN-1 inh: suppressors of acrylamide-induced Pgst-4::GFP reporter in worms, primary screen, SKN-1 inhibitor project, whole organism, uHTS, GFP/RFP fluorescence ratio, strain VP596. C. elegans VP596 Pgst-4::GFP/RFP ratio, 24 h. inhibition, % at 21.8 µM. 0.49% of 360,000 active;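 active = interference check ratio from 0.5 to 1.5 plus GFP to RFP signal ratio inhibition reaching or exceeding a fixed threshold, cut at about 30% in these data, passing the limit was not always enough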
CSN deneddyl inh: inhibitors of CSN-mediated cullin deneddylation, primary screen, biochemical, fluorescence polarization, uHTS; COP9 signalosome complex subunit 5 (Homo sapiens), Q92905; Purified CSN, SCF-Nedd8-OG deneddylation; inhibition, % at 12.5 µM; 0.38% of 360,000 active; AID 651999, 2013;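 active = pattern-corrected inhibition above about 35%, with an unprinted fluorescence ratio check between 0.5 and 1.5, limit read from the data, passing the limit was not always enough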
Target sequence (Q92905 whole entry, looked up, one chain of several): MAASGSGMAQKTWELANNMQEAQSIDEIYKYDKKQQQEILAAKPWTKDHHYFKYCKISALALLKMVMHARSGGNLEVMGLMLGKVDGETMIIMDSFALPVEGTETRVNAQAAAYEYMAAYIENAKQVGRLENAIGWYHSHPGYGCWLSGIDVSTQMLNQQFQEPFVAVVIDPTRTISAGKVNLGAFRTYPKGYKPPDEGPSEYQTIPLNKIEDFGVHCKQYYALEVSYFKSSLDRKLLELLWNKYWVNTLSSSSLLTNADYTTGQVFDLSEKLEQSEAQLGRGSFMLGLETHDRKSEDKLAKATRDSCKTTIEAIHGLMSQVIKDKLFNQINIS
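assay system = purified human Csn5 enzyme expressed in HEK293T cells | amount = 0.24 nM enzyme | buffer or medium = Tris/NaCl/DTT buffer, pH 7.5 | reagent = 10 nM SCFSkp2-Nedd8OG | compound = one concentration, 12.5 µM, 0.25% DMSO | times = 90 min reaction at room temperature | signal = FP | read-out basis = % inhibition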
SUMO1 PPI mod: modulators of SUMO1 protein-protein interactions, primary screen, biochemical, uHTS; SUMO1 binding to a labelled peptide, TR-FRET, 1 h; inhibition, % at 20 µM; 0.33% of 360,000 active; in the data active = inhibition above about 37%
Large screens that a line does not name were inactive.

COc1ccc(C(O)CNc2ccc(C)cc2)cc1 (stereo unspecified)	SKN-1 inh 35.8
CCOC(=O)c1cccc(C2=CC(=O)C[C@H](c3ccc(OC)cc3)C2)c1	CSN deneddyl inh 95.0
CCOC(=O)c1ccc(NC(=O)c2c(N)n(Cc3ccccc3)c(=O)[nH]c2=O)cc1	SUMO1 PPI mod 46.4
COC(=O)c1cc(S(=O)(=O)N2CCOCC2)c(Cl)cc1N1CCOCC1	none
Cc1ccccc1N=Nc1ccc(O)c2ncccc12	DNMT1 block 71.0
O=C(OCCO)c1c(-c2ccccc2)oc2c1C(OCCO)CCC2 (stereo unspecified)	none (no result: DNMT1 block, Rpn11 inh)
CCCNC(=O)COC(=O)C1CCN(S(=O)(=O)c2ccc3c(c2)OCCO3)CC1	SKN-1 inh 45.3
Cc1nc2ccc3nc(NC(=O)c4ccco4)sc3c2s1	SUMO1 PPI mod 54.5
N#C/C(=C\c1coc2ccccc2c1=O)C(N)=S	Rpn11 inh 43.7
Cc1cccc2cc(C#N)c(SCC(=O)NCC3CCCO3)nc12 (stereo unspecified)	none
O=C(Nc1ccc(-c2nc3ccccc3[nH]2)cc1)c1ccc2c(c1)OCO2	SUMO1 PPI mod 41.6
CSc1nnc(C)c(=O)n1COC(=O)COc1ccccc1	none
Cc1ccc(C(NC(=O)C2CCN(CCOc3ccccc3)CC2)c2ccccn2)cc1 (stereo unspecified)	none
CC(C)OC(=O)/C=C1\C[C@@H](c2ccccc2C(F)(F)F)O[C@@H](c2ccccc2C(F)(F)F)O1	none (no result: DNMT1 block, Rpn11 inh)
Cc1ccc(C2CC(=O)N3CN(c4ccc(Br)cc4)CSC3=C2C#N)o1 (stereo unspecified)	DNMT1 block 101.2, Rpn11 inh 45.3, CSN deneddyl inh 35.3
Fc1ccc(CSc2ncnc3ccccc23)cc1	SKN-1 inh 62
O=C(COc1cccc(Br)c1)N/N=C1\CCCc2ccccc21	none
Cc1ccc2c(c1)C1(SC(C)C(=O)N1c1ccc(Cl)cc1)C(=O)N2 (stereo unspecified)	none
Cc1oc2c(c1C(=O)c1ccccc1)C(=O)C(=O)c1ccccc1-2	DNMT1 block 93.3, SUMO1 PPI mod 36.9
COc1ccccc1C=C1SC(=S)NC1=O	none
O=C(/C=C/c1ccccc1)c1cc(Br)ccc(=O)c1O	DNMT1 block 60.8
Cc1cc(C)c2c(=N)c3ccccc3n(CCCCCCCCn3c4ccccc4c(=N)c4c(C)cc(C)nc43)c2n1	SUMO1 PPI mod 95
O=C(Nc1cc(C(=O)Nc2ccccc2C(=O)O)cc(C(=O)Nc2ccccc2C(=O)O)c1)c1ccccc1	SUMO1 PPI mod 42.4
CCN1C(=O)[C@H]2[C@@H](c3ccc(OC)cc3)N[C@]3(CCCN(Cc4ccc(Br)cc4)C3=O)[C@H]2C1=O	none
CC(=O)Nc1nc2c(s1)CCc1ccccc1-2	none
COc1ccc(NC(=O)C2(C)CCN2Cc2ccc(C(C)C)cc2)cc1OC (stereo unspecified)	none
Cc1ccc(N2C(=S)SC3CS(=O)(=O)CC32)cc1 (stereo unspecified)	SUMO1 PPI mod 47
CSC1=C(C#N)C(c2ccncc2)C(C(=O)Nc2ccccc2)=C(C)N1 (stereo unspecified)	CSN deneddyl inh 93.5
Cc1cc2c(c(=O)n1Cc1cccnc1)C(c1cccs1)C(C#N)=C(N)O2 (stereo unspecified)	none
CCOC(=O)c1c2ccc(OCC(=O)NN)cc2n2ccccc12	none
O=C(NCc1cccnc1)c1cc(C2CCCCN2S(=O)(=O)Cc2ccccc2)on1 (stereo unspecified)	none
CCc1ccc(-n2c(SCC(=O)Nc3cc(C)[nH]n3)nc3[nH]ncc3c2=O)cc1	SKN-1 inh 39.4
Nc1nc(SCC(=O)c2cc3ccccc3o2)n[nH]1	SUMO1 PPI mod 39.6
CC1(C(=O)Nc2ccc3c(c2)OCCO3)CSCC(=O)N1CCc1ccccc1F (stereo unspecified)	none (no result: DNMT1 block, Rpn11 inh)
Cc1ccc(NC(=O)N/C=C/c2ccco2)cc1C	DNMT1 block 57 (not shown: Rpn11 inh)
COc1cccc(CN2CCN(C(=O)[C@H]3O[C@@H](n4cnc5c(N)ncnc54)[C@H](O)[C@@H]3O)CC2=O)c1	none
CCOc1cc(/C=N/NC(=O)c2nnn(-c3nonc3N)c2C)ccc1OCc1ccc(C)cc1	CSN deneddyl inh 40.8
Cc1nc2ccc(C(=O)O)cc2c2c1CC(C)S2 (stereo unspecified)	DNMT1 block 54.3
O=C(Nc1ccccc1)N1CCc2scc[n+]2-c2ccccc21	none
CCOc1ccccc1N1CC(C(=O)NNC(=O)c2ccc(F)cc2)CC1=O (stereo unspecified)	CSN deneddyl inh active
O=C(c1ccc2nc(-c3ccco3)c(-c3ccco3)nc2c1)N1CCN(c2ccccc2)CC1	none
CN(C)c1ncc(C2=C(Cl)C(=O)C(N3CCCC3)=C(Cl)C2=O)s1	DNMT1 block 69
CCN(CC)C(=O)C1=C(C)N(Cc2ccc(C(C)(C)C)cc2)C(=O)C(CC(=O)NCc2cccs2)C1 (stereo unspecified)	none
CC(=O)Nc1ccc2c(O)cc(S(=O)(=O)O)cc2c1	none
CCOc1ccc(/C(O)=C2/C(=O)C(=O)N(c3cc(C)on3)C2c2ccc(C(=O)OC)cc2)cc1 (stereo unspecified)	none
CCCNC(=O)c1ccc2c(c1)C1C3CCC(C3)C1C(c1ccccc1)N2 (stereo unspecified)	SKN-1 inh 48.4
O=C1C(=NO)CCc2ccccc21	none
CCOC(=O)C(=O)Cc1cccnn1	DNMT1 block 66.3, SUMO1 PPI mod 43.4
CN(C)c1ccc(/C=C(/C#N)C(=O)Nc2nc3c(s2)CCN(Cc2ccccc2)C3)cc1	SKN-1 inh 47.6 (not shown: Rpn11 inh)
N#Cc1ccc(NC(=O)c2sc3cc(C(F)(F)F)cnc3c2-c2cccs2)cc1	SUMO1 PPI mod 55.9
CCOC(=O)N(C)c1c(CC)nc2c(OCc3ccccc3C)cccn12	none
CCOc1ccccc1-c1c2cc(O)c(=O)cc-2oc2cc(O)c(O)cc12	DNMT1 block active
Cc1cc(C)n2c(SCc3c(C)noc3C)nnc2n1	SKN-1 inh 32.8
O=C1NC[C@@H](CCCCN2C[C@H](Cc3ccccc3)N(CC3CCCCC3)C(=O)C2=O)N(CCc2ccccc2)C1=O	none (no result: DNMT1 block, Rpn11 inh)
CCOC(=O)N(C)c1c(CC)nc2c(OCc3ccccc3OC)cccn12	none
COc1ccc(C(=O)Nc2ccc3c(c2)C(=O)c2ccccc2C3=O)cc1OC	DNMT1 block 57 (not shown: Rpn11 inh)
COc1nc(-c2ccccc2)nnc1-c1ccccc1	SKN-1 inh 51.7
